Laboratory results from ChEMBL document CHEMBL1154186, “Synthesis, kinase inhibitory potencies, and in vitro antiproliferative evaluation of new Pim kinase inhibitors” (J Med Chem, 2009).

Key:
[1] = molecular target: Mitogen-activated protein kinase 11 (Homo sapiens) (UniProt Q15759); assay: Inhibition of P38beta assessed as residual enzyme activity at 10 uM relative to untreated control
Outline: (§1)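 Kinases of human origin, except CK1δ, which is rat. Run in 50 mM Tris/HCl pH 7.5, 0.1 mM EGTA, 0.1% 2-mercaptoethanol and 10 mM Mg acetate, with [γ-33P]ATP at 20 µM, 30 min at 21 °C. Acid-stopped and captured on P81 filters. Compound tested at 10 µM; residual % of uninhibited control, duplicate determinations.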

[2] = molecular target: T1, Mitogen-activated protein kinase 15 (Homo sapiens) (UniProt Q8TD08); assay: Inhibition of ERK8 assessed as residual enzyme activity at 10 uM relative to untreated control
T1 sequence (whole entry): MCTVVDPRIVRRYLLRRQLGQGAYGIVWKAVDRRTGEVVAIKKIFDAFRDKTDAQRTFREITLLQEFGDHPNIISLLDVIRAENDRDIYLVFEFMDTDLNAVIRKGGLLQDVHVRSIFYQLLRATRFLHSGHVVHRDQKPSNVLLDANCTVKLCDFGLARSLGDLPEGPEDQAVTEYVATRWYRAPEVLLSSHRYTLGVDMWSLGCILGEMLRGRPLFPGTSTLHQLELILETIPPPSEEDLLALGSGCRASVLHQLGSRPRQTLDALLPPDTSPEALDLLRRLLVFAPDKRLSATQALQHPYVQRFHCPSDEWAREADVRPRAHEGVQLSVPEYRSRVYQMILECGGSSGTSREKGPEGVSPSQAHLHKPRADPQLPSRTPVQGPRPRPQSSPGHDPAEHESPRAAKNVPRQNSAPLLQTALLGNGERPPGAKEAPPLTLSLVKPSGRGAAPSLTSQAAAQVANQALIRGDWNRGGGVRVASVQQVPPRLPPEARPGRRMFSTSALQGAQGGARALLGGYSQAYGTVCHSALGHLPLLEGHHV
Outline: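 Radiometric filter-binding assay at 21 °C for 30 min. Mix: 50 mM Tris/HCl pH 7.5, 0.1 mM EGTA, 0.1% 2-mercaptoethanol, 10 mM Mg acetate and [γ-33P]ATP (800 cpm/pmol) at 5 µM. Stopped with orthophosphoric acid and spotted on P81. Compound at 10 µM; activity given as % remaining versus no-inhibitor control, duplicates. Kinases human full-length unless noted.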

[3] = molecular target: Serine/threonine-protein kinase PAK 6 (Homo sapiens) (UniProt Q9NQU5); assay: Inhibition of PAK6 assessed as residual enzyme activity at 10 uM relative to untreated control; outline: as §1
[4] = molecular target: MAP kinase-interacting serine/threonine-protein kinase 2 (Homo sapiens) (UniProt Q9HBH9); assay: Inhibition of MNK2 assessed as residual enzyme activity at 10 uM relative to untreated control
Outline: (§2)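 Assayed with [γ-33P]ATP at 50 µM and 10 mM Mg acetate in 50 mM Tris/HCl pH 7.5, 0.1 mM EGTA, 0.1% 2-mercaptoethanol, 30 min, 21 °C. Phosphoric acid stop, P81 filter capture. ERK2 and Lck are mouse; AMPK is rat. 10 µM compound; % activity remaining relative to control without inhibitor, duplicates.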

[5] = molecular target: Calcium/calmodulin-dependent protein kinase kinase 2 (Homo sapiens) (UniProt Q96RR4); assay: Inhibition of CAMKKbeta assessed as residual enzyme activity at 10 uM relative to untreated control
[6] = Inhibition of AMPK assessed as residual enzyme activity at 10 uM relative to untreated control; outline: as §2
[7] = molecular target: Serine/threonine-protein kinase pim-1 (Homo sapiens) (UniProt P11309); assay: Inhibition of Pim-1 assessed as residual enzyme activity at 10 uM relative to untreated control
[8] = molecular target: Serine/threonine-protein kinase pim-3 (Homo sapiens) (UniProt Q86V86); assay: Inhibition of Pim-3 assessed as residual enzyme activity at 10 uM relative to untreated control
[9] = tested on: PC-3; assay: Antiproliferative activity against human PC3 cells after 48 hrs by resazurin dye reduction assay; assay type: functional, cell-based; conditions: PC-3, 48 h
Outline: (§3)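 Cells (human fibroblast primary culture, or PC3, DU145 or PA1 cancer lines) were kept as monolayers in Glutamax MEM with Earle's salts, 10% FCS, pyruvate, nonessential amino acids and gentamicin, at 37 °C in 5% CO2. 5×10^3 cells/well adhered for 16 h, then had 48 h continuous drug exposure (20 mM DMSO stock). Resazurin 25 µg/mL for 1 h; fluorescence ex 530/em 590 nm. IC50 from blank-corrected concentration–survival curves versus control wells.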

[10] = tested on: DU-145; assay: Antiproliferative activity against human DU145 cells after 48 hrs by resazurin dye reduction assay; assay type: functional, cell-based; conditions: DU-145, 48 h; outline: as §3
[11] = tested on: PA-1; assay: Antiproliferative activity against human PA1 cells after 48 hrs by resazurin dye reduction assay; assay type: functional, cell-based; conditions: PA-1, 48 h; outline: as §3
[12] = Antiproliferative activity against human fibroblasts after 48 hrs by resazurin dye reduction assay; assay type: cell-based; conditions: Fibroblast; outline: as §3

Calcium/calmodulin-dependent protein kinase kinase 2 (Homo sapiens), sequence (Q96RR4 2-588 limits assumed): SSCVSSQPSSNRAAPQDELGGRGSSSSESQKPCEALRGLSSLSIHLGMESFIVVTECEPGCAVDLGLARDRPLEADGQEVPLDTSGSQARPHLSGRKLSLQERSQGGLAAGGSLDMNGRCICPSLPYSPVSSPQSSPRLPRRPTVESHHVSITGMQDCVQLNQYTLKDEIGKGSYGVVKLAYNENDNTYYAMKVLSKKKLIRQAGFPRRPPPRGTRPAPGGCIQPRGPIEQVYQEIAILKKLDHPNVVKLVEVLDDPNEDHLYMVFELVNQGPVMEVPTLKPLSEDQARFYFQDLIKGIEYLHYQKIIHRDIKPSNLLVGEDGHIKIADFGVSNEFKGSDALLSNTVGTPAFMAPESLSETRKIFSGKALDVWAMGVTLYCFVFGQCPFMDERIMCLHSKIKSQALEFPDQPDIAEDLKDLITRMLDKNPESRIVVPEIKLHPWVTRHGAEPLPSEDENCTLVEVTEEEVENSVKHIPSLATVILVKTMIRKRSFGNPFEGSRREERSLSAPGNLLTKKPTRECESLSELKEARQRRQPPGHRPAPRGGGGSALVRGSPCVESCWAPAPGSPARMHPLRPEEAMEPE
Serine/threonine-protein kinase pim-1 (Homo sapiens), sequence (P11309 whole entry, looked up): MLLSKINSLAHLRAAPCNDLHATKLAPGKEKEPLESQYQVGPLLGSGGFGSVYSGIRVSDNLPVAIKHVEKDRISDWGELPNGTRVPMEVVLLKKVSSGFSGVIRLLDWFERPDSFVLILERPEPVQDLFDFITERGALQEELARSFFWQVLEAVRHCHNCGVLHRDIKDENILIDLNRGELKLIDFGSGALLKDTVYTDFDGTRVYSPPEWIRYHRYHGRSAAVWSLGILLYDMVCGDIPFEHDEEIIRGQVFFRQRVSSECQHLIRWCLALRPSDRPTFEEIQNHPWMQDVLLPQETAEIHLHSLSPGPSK
MAP kinase-interacting serine/threonine-protein kinase 2 (Homo sapiens), sequence (Q9HBH9 whole entry, looked up): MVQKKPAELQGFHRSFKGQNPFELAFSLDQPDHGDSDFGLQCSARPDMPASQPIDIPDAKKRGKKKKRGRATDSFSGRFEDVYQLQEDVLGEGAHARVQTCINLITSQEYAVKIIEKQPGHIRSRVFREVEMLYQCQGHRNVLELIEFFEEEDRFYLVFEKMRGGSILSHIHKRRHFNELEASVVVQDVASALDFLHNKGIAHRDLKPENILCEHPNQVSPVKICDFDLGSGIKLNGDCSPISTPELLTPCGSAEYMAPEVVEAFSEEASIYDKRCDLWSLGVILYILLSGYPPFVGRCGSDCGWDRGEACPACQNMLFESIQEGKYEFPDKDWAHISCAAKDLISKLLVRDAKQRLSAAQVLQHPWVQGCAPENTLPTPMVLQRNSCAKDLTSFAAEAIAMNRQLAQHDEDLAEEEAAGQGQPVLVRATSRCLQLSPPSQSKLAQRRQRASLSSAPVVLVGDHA
Serine/threonine-protein kinase PAK 6 (Homo sapiens), sequence (Q9NQU5 whole entry, looked up): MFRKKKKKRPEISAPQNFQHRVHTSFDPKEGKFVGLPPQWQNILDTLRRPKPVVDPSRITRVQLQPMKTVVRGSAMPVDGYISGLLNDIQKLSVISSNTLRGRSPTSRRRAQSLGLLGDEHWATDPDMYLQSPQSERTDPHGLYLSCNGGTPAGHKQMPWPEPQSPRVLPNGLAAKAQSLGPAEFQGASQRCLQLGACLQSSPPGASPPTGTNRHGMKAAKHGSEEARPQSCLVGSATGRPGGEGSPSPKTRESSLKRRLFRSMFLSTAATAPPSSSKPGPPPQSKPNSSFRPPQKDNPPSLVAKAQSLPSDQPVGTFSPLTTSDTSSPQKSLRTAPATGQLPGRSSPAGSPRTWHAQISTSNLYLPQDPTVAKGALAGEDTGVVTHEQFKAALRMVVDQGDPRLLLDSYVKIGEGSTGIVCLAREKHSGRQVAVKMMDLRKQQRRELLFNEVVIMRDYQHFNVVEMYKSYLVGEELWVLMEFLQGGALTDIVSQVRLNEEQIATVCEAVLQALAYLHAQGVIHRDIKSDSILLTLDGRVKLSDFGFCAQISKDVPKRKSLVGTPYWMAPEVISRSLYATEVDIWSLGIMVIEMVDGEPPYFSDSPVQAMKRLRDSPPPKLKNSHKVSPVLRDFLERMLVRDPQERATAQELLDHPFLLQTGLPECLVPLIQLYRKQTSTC
Mitogen-activated protein kinase 11 (Homo sapiens), sequence (Q15759 whole entry): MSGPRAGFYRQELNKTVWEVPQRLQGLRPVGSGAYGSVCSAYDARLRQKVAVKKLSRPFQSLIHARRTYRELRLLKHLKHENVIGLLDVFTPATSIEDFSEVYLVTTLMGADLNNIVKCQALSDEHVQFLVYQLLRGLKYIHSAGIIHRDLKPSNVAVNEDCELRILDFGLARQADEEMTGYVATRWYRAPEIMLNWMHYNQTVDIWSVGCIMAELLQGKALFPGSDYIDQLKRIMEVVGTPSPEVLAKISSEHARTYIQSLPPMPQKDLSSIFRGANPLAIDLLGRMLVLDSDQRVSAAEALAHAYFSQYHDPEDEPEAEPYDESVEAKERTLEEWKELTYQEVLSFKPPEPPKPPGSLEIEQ

Compound	Activity [1] [%]	Activity [2] [%]	Activity [3] [%]	Activity [4] [%]	Activity [5] [%]	Activity [6] [%]	Activity [7] [%]	Activity [8] [%]	IC50 [9] [µM]	IC50 [10] [µM]	IC50 [11] [µM]	IC50 [12] [µM]
c1ccc2c(c1)[nH]c1c2ccc2cc[nH]c21	100	55	92	95	93	80	20	38	–	–	–	–
c1ccc2c(c1)[nH]c1c3cc[nH]c3ccc21	91	47	91	103	87	79	53	29	–	–	–	–
O=Cc1c[nH]c2ccc3c4ccccc4[nH]c3c12	96	112	99	109	102	85	79	102	–	–	–	–
O=Cc1c[nH]c2c1ccc1c3ccccc3[nH]c12	80	20	94	55	56	59	–	–	9.5	26	4.5	21
